Measurements: ChEMBL document CHEMBL3593159, “Identification of 5-nitrofuran-2-amide derivatives that induce apoptosis in triple negative breast cancer cells by activating C/EBP-homologous protein expression” (Bioorg Med Chem, 2015)
Activity calls are given as the source filed them. No cut-off for these calls is given here.

Tests used:
HCC1806 [1] = assay: Cytotoxicity against human HCC1806 cells assessed as reduction in cell viability incubated for 3 days by cell-titer-Glo reagent based assay; format: functional; conditions: for IC50: HCC1806, 72 h
Method in brief: (§1)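 Viability by CellTiter-Glo (ATP read-out). Cells plated at 3 × 10³/well in 384-well format overnight, then exposed to compound over a range (0.125–20 µM for initial series) for 3 d in RPMI 1640 with 10% FBS at 37°C, 5% CO₂. IC₅₀ fitted from dose–response curve.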

HCC38 = assay: Cytotoxicity against human HCC38 cells assessed as reduction in cell viability incubated for 3 days by cell-titer-Glo reagent based assay; format: functional; conditions: HCC38, 72 h; method in brief: as §1
HCC1143 = assay: Cytotoxicity against human HCC1143 cells assessed as reduction in cell viability incubated for 3 days by cell-titer-Glo reagent based assay; format: functional; conditions: HCC1143, 72 h; method in brief: as §1
HCC1806 [2] = assay: Cytotoxicity against human HCC1806 cells assessed as reduction in cell viability at 5 uM incubated for 48 hrs in presence of control siRNA by cell-titer-Glo reagent based assay; format: functional
Method in brief: (§2)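 HCC-1806 cells in serum-free RPMI transfected with 20 nM CHOP or scrambled siRNA by lipofection; after 6 h medium replaced with 10% FBS RPMI and compound (5 µM) or DMSO added for 48 h in 96-well format. Viability by CellTiter-Glo; 3 independent experiments, Student's t-test vs DMSO.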

HCC1806 [3] = assay: Increase in CHOP mRNA expression in human HCC1806 cells at 5 uM in presence of CHOP siRNA incubated for 48 hrs by qRT-PCR method; format: functional, cell-based
Method in brief: (§3)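 HCC-1806 cells transfected with CHOP or scrambled siRNA; 6 h later treated with 5 µM compound or DMSO for 48 h. CHOP mRNA by RT-PCR with GAPDH as internal control; 3 independent experiments.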

HCC1806 [4] = assay: Increase in CHOP mRNA expression in human HCC1806 cells at 10 uM by qRT-PCR method; format: functional, cell-based; conditions: TDE = time-dependent effect
Method in brief: (§4)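 HCC-1806 cells (4 × 10⁵/well) exposed to 10 µM over a time course; CHOP mRNA by qRT-PCR after TRIzol extraction and reverse transcription of 2 µg RNA. Means of 4 replicate wells, 3 experiments, t-test vs 0 h.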

HCC1806 [5] = assay: Increase in XBP1 mRNA splicing in human HCC1806 cells at 10 uM incubated for 8 hrs by RT-PCR method (reference value: 11%); format: functional
Method in brief: (§5)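 HCC-1806 cells given 10 µM compound or tunicamycin 1 µg/mL over a time course; XBP1 RT-PCR products resolved on agarose gel, GAPDH internal control. Spliced fraction by densitometry as XBP1s/(XBP1s+XBP1u) × 100%; 3 experiments.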

HCC1806 [6] = assay: Increase in CHOP mRNA expression in human HCC1806 cells incubated for 8 hrs by qRT-PCR method; format: functional, cell-based
Method in brief: (§6)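 HCC-1806 cells (4 × 10⁵/well, 6-well) treated at a series of concentrations for 8 h; total RNA by TRIzol, 2 µg reverse transcribed, CHOP mRNA by qRT-PCR. Means of 4 replicate wells, 3 experiments, t-test vs DMSO.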

HCC1806 [7] = assay: Increase in XBP1 mRNA splicing in human HCC1806 cells at 10 uM incubated for 2 hrs by RT-PCR method (reference value: 11%); format: functional; method in brief: as §5
HEK-293T [8] = assay: Increase in UPRE-mediated luciferase expression in HEK293T cells stably transfected with UPRE-luciferase gene at 10 uM incubated for 24 hrs by luciferase reporter gene assay relative to control; format: functional, Homo sapiens
Method in brief: (§7)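 HEK293T cells stably carrying CHOP-, ERSE- or UPRE-luciferase reporters plated 7 × 10³/well in 384-well plates, after 16 h given compound (10 µM), tunicamycin 1 µg/mL or DMSO for 24 h; luciferase by Bright-Glo. Means of 4 replicate wells, representative of 3 experiments.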

HCC1806 [9] = assay: Increase in XBP1 mRNA splicing in human HCC1806 cells at 10 uM incubated for 4 hrs by RT-PCR method (reference value: 11%); format: functional; method in brief: as §5
HCC1806 [10] = assay: Increase in cleaved caspase-4 protein expression in human HCC1806 cells at 10 uM incubated for 8 to 24 hrs by Western blotting method; format: functional, cell-based
Method in brief: (§8)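 HCC-1806 cells (8 × 10⁵ per 60-mm dish) treated with 10 µM for the indicated times, lysed in buffer with EDTA and phosphatase inhibitors; 20 µg protein on 7% SDS-PAGE, PVDF transfer, primary then HRP secondary antibodies (1:3000). α-Tubulin loading control; representative of 3 experiments.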

HCC1806 [11] = assay: Increase in ATF4 protein in human HCC1806 cells at 10 uM incubated for 2 to 8 hrs by Western blotting method; format: functional, cell-based; method in brief: as §8
HCC1806 [12] = assay: Increase in eIF2alpha phosphorylation in human HCC1806 cells at 10 uM incubated for 1 to 24 hrs by Western blotting method; format: functional, cell-based; method in brief: as §8
HCC1806 [13] = assay: Induction of apoptosis in human HCC1806 cells assessed as reduction in cell number at 10 uM incubated for 24 hrs by live-cell phase-contrast microscopy; format: functional, cell-based
Method in brief: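 Near-confluent HCC-1806 cultures treated with 10 µM compound or DMSO for 24 h, then imaged by live-cell phase-contrast microscopy at 10× magnification.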

HCC1806 [14] = assay: Increase in CHOP mRNA expression in human HCC1806 cells incubated for 8 hrs by qRT-PCR method relative to control; format: functional; method in brief: as §6
HCC1806 [15] = assay: Increase in Bim mRNA expression in human HCC1806 cells at 10 uM by RT-PCR method; format: functional, cell-based; conditions: TDE = time-dependent effect
Method in brief: (§9)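 HCC-1806 cells treated with 10 µM over a time course; ATF4, GADD34 or Bim mRNA by qRT-PCR. Means of 4 replicate wells, representative of 3 experiments, Student's t-test vs DMSO-treated cells.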

HCC1806 [16] = assay: Induction of apoptosis in human HCC1806 cells assessed as increase in caspase-3 cleavage at 10 uM incubated for 8 and 24 hrs by Western blotting method; format: functional, cell-based; method in brief: as §8
HCC1806 [17] = assay: Increase in CHOP mRNA expression in human HCC1806 cells at 10 uM by qRT-PCR method relative to control; format: functional; method in brief: as §4
HEK-293T [18] = assay: Increase in ERSE-mediated luciferase expression in HEK293T cells stably transfected with ERSE-luciferase gene at 10 uM incubated for 24 hrs by luciferase reporter gene assay; format: functional, cell-based; conditions: Homo sapiens; method in brief: as §7
HCC1806 [19] = assay: Reduction in Bcl-2 protein expression in human HCC1806 cells at 10 uM incubated for 2 to 24 hrs by Western blotting method; format: functional, cell-based; method in brief: as §8
HCC1806 [20] = assay: Increase in CHOP protein expression in human HCC1806 cells at 10 uM incubated for 2 and 24 hrs by Western blotting method; format: functional, cell-based; conditions: in the assay text read “4 and 24 hrs” for “2 and 24 hrs”; method in brief: as §8
MCF7 = assay: Cytotoxicity against human MCF7 cells assessed as reduction in cell viability incubated for 3 days by cell-titer-Glo reagent based assay; format: functional
Method in brief: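 HCC-1806 and MCF7 cells exposed to compound for 3 d, viability read by CellTiter-Glo kit; means of 4 replicate wells, representative of 3 independent experiments.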

HCC1806 [21] = assay: Reduction in ATF4 protein in human HCC1806 cells at 10 uM incubated for 2 to 8 hrs by Western blotting method; format: functional, cell-based; method in brief: as §8
HCC1806 [22] = assay: Increase in CHOP mRNA expression in human HCC1806 cells at 5 uM in presence of control siRNA incubated for 48 hrs by qRT-PCR method; format: functional, cell-based; method in brief: as §3
HCC1806 [23] = assay: Increase in GADD34 mRNA expression in human HCC1806 cells at 10 uM incubated for 2 to 24 hrs by qRT-PCR method; format: functional, cell-based; conditions: TDE = time-dependent effect; method in brief: as §9
HCC1806 [24] = assay: Cytotoxicity against human HCC1806 cells assessed as reduction in cell viability at 5 uM incubated for 48 hrs in presence of CHOP siRNA by cell-titer-Glo reagent based assay; format: functional; method in brief: as §2
HCC1806 [25] = assay: Increase in XBP1 mRNA splicing in human HCC1806 cells at 10 uM incubated for 24 hrs by RT-PCR method (reference value: 11%); format: functional; method in brief: as §5
HCC1806 [26] = assay: Increase in ATF4 mRNA expression in human HCC1806 cells at 10 uM incubated for 2 to 8 hrs by qRT-PCR method; format: functional, cell-based; method in brief: as §9
HCC1806 [27] = assay: Reduction in eIF2alpha phosphorylation in human HCC1806 cells at 10 uM incubated for 1 to 24 hrs by Western blotting method; format: functional, cell-based; method in brief: as §8

Cc1cc(NC(=O)c2ccc([N+](=O)[O-])o2)c(C)cc1I
IC50 (HCC1806 [1]): 3 µM

O=C(Nc1ccc(N2CCCCC2)c(Cl)c1)c1ccc([N+](=O)[O-])o1
IC50 (HCC1806 [1]): 3.5 µM | IC50 (HCC38): 3.8 µM | IC50 (HCC1143): 4.5 µM

O=C(Nc1ccc(N2CCN(Cc3ccccc3F)CC2)cc1)c1ccc([N+](=O)[O-])o1
IC50 (HCC1806 [1]): 3 µM | IC50 (HCC38): 1.9 µM | IC50 (HCC1143): 3.8 µM

O=C(Nc1ccc(N2CCOCC2)cc1)c1ccc([N+](=O)[O-])o1
IC50 (HCC1806 [1]): 1.5 µM | IC50 (HCC38): 3.1 µM | IC50 (HCC1143): 2.3 µM

CC1CCN(c2ccc(NC(=O)c3ccco3)cc2)CC1
IC50 (HCC1806 [1]): > 40 µM

O=C(Nc1ccc(Cl)cc1)c1ccc([N+](=O)[O-])o1
IC50 (HCC1806 [1]): 5.1 µM

COc1ccc(Cl)cc1NC(=O)c1ccc([N+](=O)[O-])o1
IC50 (HCC1806 [1]): 7 µM

Cc1ccc(NC(=O)c2ccc([N+](=O)[O-])o2)cc1
IC50 (HCC1806 [1]): 6.7 µM

CCc1cc(I)ccc1NC(=O)c1ccc([N+](=O)[O-])o1
IC50 (HCC1806 [1]): 5.5 µM

CC1CCN(c2ccc(NC(=O)c3ccc([N+](=O)[O-])o3)cc2)CC1
Activity (HCC1806 [2]): Active | Activity (HCC1806 [3]): Active | Activity (HCC1806 [4]): tde | Activity (HCC1806 [5]): 14.2% | Activity (HCC1806 [6]): Dose-dependent effect | Activity (HCC1806 [7]): 19.6% | fold change (FC) (HEK-293T [8]): < 2 | Activity (HCC1806 [9]): 16.4% | Activity (HCC1806 [10]): Active | Activity (HCC1806 [1]): Dose-dependent effect | IC50 (HCC1806 [1]): 2.8 µM | Activity (HCC1806 [11]): Active | Activity (HCC1806 [12]): Active | Activity (HCC1806 [13]): Active | fold change (FC) (HCC1806 [14]): 9 | Activity (HCC1806 [15]): tde | Activity (HCC1806 [16]): Active | fold change (FC) (HCC1806 [17]): 9 | Activity (HEK-293T [18]): inactive | Activity (HCC1806 [19]): Active | Activity (HCC1806 [20]): Active | Activity (MCF7): Dose-dependent effect | IC50 (HCC38): 2.5 µM | Activity (HCC1806 [21]): Active | Activity (HCC1806 [22]): Active | Activity (HCC1806 [23]): tde | IC50 (HCC1143): 2.1 µM | Activity (HCC1806 [24]): inactive | Activity (HCC1806 [25]): 15.3% | Activity (HCC1806 [26]): Active | Activity (HCC1806 [27]): Active
